In ChEMBL document CHEMBL1250442, “Inhibiting gene expression at transcription start sites in chromosomal DNA with antigene RNAs” (Nat Chem Biol, 2005):
Activity calls are given as the source filed them.

How the values were obtained:
T47D [1] = test: Inhibition of PR-A gene expression in human T47D cells at 25 nM by syber green assay in presence of 10 nM estradiol; assay type: functional, cell-based
T47D [2] = test: Inhibition of PR-B gene expression in human T47D cells at 25 nM by syber green assay in presence of 10 nM estradiol; assay type: functional, cell-based
T47D [3] = test: Inhibition of PR-A mRNA gene expression in human T47D cells at 100 nM by syber green assay; assay type: functional
Method in brief: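 T47D cells plated at 80,000/well without antibiotics two days before Oligofectamine transfection with agRNA duplex (25 or 100 nM final); medium changed at 24 h, harvest day 5 unless stated otherwise. TRIzol total RNA; PR mRNA by real-time PCR with SYBR Green: 50 °C 2 min, 95 °C 10 min, 40 cycles 95 °C 15 s/60 °C 1 min.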

T47D [4] = test: Inhibition of PR-B mRNA gene expression in human T47D cells at 100 nM by syber green assay; assay type: functional
Method in brief: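 T47D cells in RPMI-1640 with 10% FBS, NEAA, insulin, 37 °C, 5% CO2. Plated two days before transfection without antibiotics. Oligofectamine-mediated duplex RNA transfection at 100 nM final, medium changed at 24 h, harvest five days post-transfection. Total RNA extracted with TRIzol. hPR mRNA quantified by SYBR Green qPCR: 50 °C 2 min, 95 °C 10 min, then 40 cycles of 95 °C 15 s / 60 °C 1 min.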

T47D [5] = test: Inhibition of androgen receptor expression in human T47D cells after 12 days at 100 nM by syber green assay; assay type: functional, cell-based
Method in brief: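 AR expression in T47D cells, grown in RPMI-1640 with 10% FBS, NEAA and insulin. Plated antibiotic-free two days before Oligofectamine transfection with 100 nM duplex RNA; medium replaced after 24 h. TRIzol total RNA. SYBR Green real-time PCR: 50 °C 2 min, 95 °C 10 min, 40 cycles of 95 °C 15 s and 60 °C 1 min.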

T47D [6] = test: Effect of DNA methylation at (-178) CpG site near androgen receptor transcription start site (-9) in human T47D cells by sodium bisulfite sequencing analysis; assay type: functional, cell-based
Method in brief: (§1)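 T47D cells (RPMI-1640, 10% FBS, NEAA, insulin; 37 °C, 5% CO2) transfected with agRNA duplexes via Oligofectamine, medium changed at 24 h. Genomic DNA bisulphite-treated, regions around AR and hPR-B start sites PCR-amplified (HotStarTaq, 100 ng treated DNA), gel-purified, TOPO TA cloned; 5–15 colonies per plate miniprepped and sequenced.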

T47D [7] = test: Effect of DNA methylation at (-172) CpG site near androgen receptor transcription start site (-9) in human T47D cells by sodium bisulfite sequencing analysis; assay type: functional, cell-based; method in brief: as §1
T47D [8] = test: Effect of DNA methylation at (-167) CpG site near androgen receptor transcription start site (-9) in human T47D cells by sodium bisulfite sequencing analysis; assay type: functional, cell-based; method in brief: as §1
T47D [9] = test: Effect of DNA methylation at (-132) CpG site near androgen receptor transcription start site (-9) in human T47D cells by sodium bisulfite sequencing analysis; assay type: functional, cell-based; method in brief: as §1
T47D [10] = test: Effect of DNA methylation at (-126) CpG site near androgen receptor transcription start site (-9) in human T47D cells by sodium bisulfite sequencing analysis; assay type: functional, cell-based; method in brief: as §1
T47D [11] = test: Effect of DNA methylation at (-124) CpG site near androgen receptor transcription start site (-9) in human T47D cells by sodium bisulfite sequencing analysis; assay type: functional, cell-based; method in brief: as §1
T47D [12] = test: Effect of DNA methylation at (-122) CpG site near androgen receptor transcription start site (-9) in human T47D cells by sodium bisulfite sequencing analysis; assay type: functional, cell-based; method in brief: as §1
T47D [13] = test: Effect of DNA methylation at (-57) CpG site near androgen receptor transcription start site (-9) in human T47D cells by sodium bisulfite sequencing analysis; assay type: functional, cell-based; method in brief: as §1
T47D [14] = test: Effect of DNA methylation at (-52) CpG site near androgen receptor transcription start site (-9) in human T47D cells by sodium bisulfite sequencing analysis; assay type: functional, cell-based; method in brief: as §1
T47D [15] = test: Effect of DNA methylation at (-43) CpG site near androgen receptor transcription start site (-9) in human T47D cells by sodium bisulfite sequencing analysis; assay type: functional, cell-based; method in brief: as §1
T47D [16] = test: Effect of DNA methylation at (-36) CpG site near androgen receptor transcription start site (-9) in human T47D cells by sodium bisulfite sequencing analysis; assay type: functional, cell-based; method in brief: as §1
T47D [17] = test: Effect of DNA methylation at (-31) CpG site near androgen receptor transcription start site (-9) in human T47D cells by sodium bisulfite sequencing analysis; assay type: functional, cell-based; method in brief: as §1
T47D [18] = test: Effect of DNA methylation at (+1) CpG site near androgen receptor transcription start site (-9) in human T47D cells by sodium bisulfite sequencing analysis; assay type: functional, cell-based
Method in brief: (§2)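 T47D cells grown in RPMI-1640 with 10% FBS, 0.5% NEAA, insulin and P/S at 37 °C, 5% CO2. They were plated at 80,000 cells/well 2 days before lipid transfection with 25 nM or 100 nM duplex, with medium changed at 24 h. Cells were harvested 5 days post-transfection. 100 ng bisulfite-treated DNA was PCR-amplified, and products were TA-cloned. 5–15 colonies per plate were sequenced.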

T47D [19] = test: Effect of DNA methylation at (+11) CpG site near androgen receptor transcription start site (-9) in human T47D cells by sodium bisulfite sequencing analysis; assay type: functional, cell-based; method in brief: as §2
T47D [20] = test: Effect of DNA methylation at (+19) CpG site near androgen receptor transcription start site (-9) in human T47D cells by sodium bisulfite sequencing analysis; assay type: functional, cell-based; method in brief: as §2
T47D [21] = test: Effect of DNA methylation at (+43) CpG site near androgen receptor transcription start site (-9) in human T47D cells by sodium bisulfite sequencing analysis; assay type: functional, cell-based; method in brief: as §1

Cc1cn(CC(=O)N(CCNC(=O)CN(CCNC(=O)CN(CCNC(=O)CN(CCNC(=O)CN(CCNC(=O)CN(CCNC(=O)CN(CCNC(=O)CN(CCNC(=O)CN(CCNC(=O)CN(CCNC(=O)CN(CCNC(=O)CN(CCNC(=O)CN(CCNC(=O)CN(CCNC(=O)CN(CCNC(=O)CN(CCNC(=O)CN(CCNC(=O)CN(CCNC(=O)CN(CCNC(=O)CN(CCNC(=O)CN)C(=O)Cn2ccc(N)nc2=O)C(=O)Cn2ccc(N)nc2=O)C(=O)Cn2cnc3c(N)ncnc32)C(=O)Cn2ccc(N)nc2=O)C(=O)Cn2ccc(N)nc2=O)C(=O)Cn2ccc(=O)[nH]c2=O)C(=O)Cn2ccc(N)nc2=O)C(=O)Cn2ccc(N)nc2=O)C(=O)Cn2ccc(N)nc2=O)C(=O)Cn2cnc3c(N)ncnc32)C(=O)Cn2cnc3c(=O)[nH]c(N)nc32)C(=O)Cn2ccc(N)nc2=O)C(=O)Cn2cnc3c(=O)[nH]c(N)nc32)C(=O)Cn2ccc(N)nc2=O)C(=O)Cn2ccc(N)nc2=O)C(=O)Cn2ccc(N)nc2=O)C(=O)Cn2ccc(N)nc2=O)C(=O)Cn2ccc(N)nc2=O)C(=O)Cn2ccc(=O)[nH]c2=O)CC(=O)NCCN(CC(=O)NCC(=O)O)C(=O)Cn2cc(C)c(=O)[nH]c2=O)c(=O)[nH]c1=O
inactive: Activity (T47D [6]) | Activity (T47D [7]) | Activity (T47D [8]) | Activity (T47D [9]) | Activity (T47D [10]) | Activity (T47D [11]) | Activity (T47D [12]) | Activity (T47D [13]) | Activity (T47D [14]) | Activity (T47D [15]) | Activity (T47D [16]) | Activity (T47D [17]) | Activity (T47D [18]) | Activity (T47D [19]) | Activity (T47D [20]) | Activity (T47D [21])
active: inhibition (T47D [1]) | inhibition (T47D [2]) | inhibition (T47D [5])
82%: inhibition at 0.1 µM (T47D [3]) | inhibition at 0.1 µM (T47D [4])
